Measured values reported in ChEMBL document CHEMBL3784960, “New 4-Functionalized Glutamate Analogues Are Selective Agonists at Metabotropic Glutamate Receptor Subtype 2 or Selective Agonists at Metabotropic Glutamate Receptor Group III” (J Med Chem, 2016).
Active and inactive are the calls of the source. The calls are words filed in the database; no cut-off is given here.

Assays:
[1] = target: T1, Metabotropic glutamate receptor 1 (Rattus norvegicus, UniProt P23385); assay: Agonist activity at rat mGlu1 receptor expressed in HEK293 cells by intracellular Ca2+ mobilization assay; format: functional, cell-based
[2] = target: T2, Metabotropic glutamate receptor 2 (Rattus norvegicus, UniProt P31421); assay: Agonist activity at rat mGlu2 receptor expressed in HEK293 cells by [35S]GTP-gamma binding assay; format: cell-based
[3] = target: T3, Metabotropic glutamate receptor 5 (Rattus norvegicus, UniProt P31424); assay: Agonist activity at rat mGlu5 receptor expressed in HEK293 cells by intracellular Ca2+ mobilization assay; format: functional, cell-based
[4] = target: T4, Metabotropic glutamate receptor 4 (Rattus norvegicus, UniProt P31423); assay: Agonist activity at rat mGlu4 receptor expressed in HEK293 cells assessed as inhibition of forskolin stimulated cAMP production; format: functional, cell-based
[5] = target: T5, Metabotropic glutamate receptor 3 (Rattus norvegicus, UniProt P31422); assay: Agonist activity at rat mGlu3 receptor expressed in HEK293 cells by [35S]GTP-gamma binding assay; format: cell-based
[6] = target: Metabotropic glutamate receptor 7 (Homo sapiens, UniProt Q14831); assay: Agonist activity at human mGlu7 receptor expressed in HEK293 assessed as inhibition of forskolin stimulated cAMP production; format: functional, cell-based
[7] = target: T5, Metabotropic glutamate receptor 3; assay: Agonist activity at rat mGlu3 receptor by FRET based mGlu sensor assay
Summary of the method: (§1)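 Receptor carried an N-terminal SNAP-tag and was transfected into HEK293 cells. At 24 h, surface receptors were labelled for 1 h with 100 nM SNAP-Lumi4-Tb (donor) and 60 nM SNAP Green (acceptor), washed three times, then drug was added. Time-resolved FRET was recorded at 520 nm, at least in duplicate. EC50 ± SEM came from n = 4−6 experiments.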

[8] = target: T2, Metabotropic glutamate receptor 2; assay: Agonist activity at rat mGlu2 receptor by FRET based mGlu sensor assay
Summary of the method: as §1, with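 “duplicate.” for “duplicate. EC50 ± SEM came from n = 4−6 experiments.”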

[9] = target: T6, Excitatory amino acid transporter 1 (Homo sapiens, UniProt P43003); assay: Substrate activity at human EAAT1 assessed as [3H]Asp uptake measured up to 300 uM
[10] = Displacement of [3H]KA from rat synaptosome KA receptor after 60 mins by microplate scintillation counter analysis
[11] = target: Metabotropic glutamate receptor 8 (Rattus norvegicus, UniProt P70579); assay: Agonist activity at rat mGlu8 receptor expressed in HEK293 cells assessed as IP1 accumulation by IP-One functional assay; format: cell-based
Summary of the method: (§2)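 HEK293 cells were transiently electroporated with the rat receptor plus a chimeric Gi/Gq protein for PLC coupling and EAAC1. Medium was replaced by Glutamax at least 2 h before agonist. IP1 accumulation was measured by HTRF 24 h post-transfection, at least in duplicate. EC50 ± SEM came from n = 4−6 experiments.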

[12] = target: Metabotropic glutamate receptor 3 (Rattus norvegicus) (UniProt P31422); assay: Agonist activity at mGlu3 receptor (rat) assessed as IP1 accumulation preincubated with 3 uM LY341495 for 20 mins followed by addition of 1 mM of compound by IP-One functional assay
[13] = Displacement of [3H]AMPA from rat synaptosome AMPA receptor after 30 mins by microplate scintillation counter analysis
[14] = target: T4, Metabotropic glutamate receptor 4; assay: Agonist activity at rat mGlu4 receptor expressed in HEK293 cells assessed as IP1 accumulation by IP-One functional assay; format: cell-based; summary of the method: as §2
[15] = target: Metabotropic glutamate receptor 7 (Rattus norvegicus, UniProt P35400); assay: Agonist activity at rat mGlu7 receptor expressed in HEK293 cells assessed as IP1 accumulation by IP-One functional assay; format: cell-based; summary of the method: as §2
[16] = target: T2, Metabotropic glutamate receptor 2; assay: Agonist activity at rat mGlu2 receptor expressed in HEK293 cells assessed as IP1 accumulation by IP-One functional assay; format: cell-based
Summary of the method: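 HEK293 cells were transiently electroporated with the rat receptor plus a chimeric Gi/Gq protein for PLC coupling and EAAC1. Medium was replaced by Glutamax at least 2 h before agonist. IP1 accumulation was measured by HTRF 24 h post-transfection, at least in duplicate.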

[17] = target: T6, Excitatory amino acid transporter 1; assay: Inhibition of human EAAT1 assessed as [3H]Asp uptake
[18] = target: Metabotropic glutamate receptor 6 (Rattus norvegicus, UniProt P35349); assay: Agonist activity at rat mGlu6 receptor expressed in HEK293 cells assessed as IP1 accumulation by IP-One functional assay; format: cell-based; summary of the method: as §2
[19] = target: Metabotropic glutamate receptor 2 (Homo sapiens) (UniProt Q14416); assay: Agonist activity at mGlu2 receptor (unknown origin) assessed as IP1 accumulation preincubated with 3 uM LY341495 for 20 mins followed by addition of 1 mM of compound by IP-One functional assay
Summary of the method: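 Single-dose test in HEK293 cells cotransfected with rat receptor, chimeric Gi/Gq and EAAC1. Cells were pretreated with 3 μM LY341495 for 20 min at 37 °C, washed twice, then stimulated with 1 mM compound. IP1 was read by HTRF 24 h post-transfection. Comparison was against vehicle by one-way ANOVA with Dunnett's test.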

[20] = target: T7, Excitatory amino acid transporter 2 (Homo sapiens, UniProt P43004); assay: Substrate activity at human EAAT2 assessed as [3H]Asp uptake measured up to 300 uM
[21] = target: T7, Excitatory amino acid transporter 2; assay: Inhibition of human EAAT2 assessed as [3H]Asp uptake
[22] = target: T3, Metabotropic glutamate receptor 5; assay: Agonist activity at rat mGlu5 receptor expressed in HEK293 cells assessed as IP1 accumulation by IP-One functional assay; format: cell-based
[23] = target: T1, Metabotropic glutamate receptor 1; assay: Agonist activity at rat mGlu1 receptor expressed in HEK293 cells assessed as IP1 accumulation by IP-One functional assay; format: cell-based
Summary of the method: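 Rat group I receptor transiently electroporated into HEK293 with the EAAC1 glutamate transporter; medium switched to Glutamax at least 2 h before stimulation. IP1 was read by HTRF (IP-One kit) 24 h after transfection. Runs were at least in duplicate, with EC50 ± SEM from n = 4−6 experiments.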

[24] = target: T8, Excitatory amino acid transporter 3 (Homo sapiens, UniProt P43005); assay: Inhibition of human EAAT3 assessed as [3H]Asp uptake
T8 sequence (P43005 whole entry): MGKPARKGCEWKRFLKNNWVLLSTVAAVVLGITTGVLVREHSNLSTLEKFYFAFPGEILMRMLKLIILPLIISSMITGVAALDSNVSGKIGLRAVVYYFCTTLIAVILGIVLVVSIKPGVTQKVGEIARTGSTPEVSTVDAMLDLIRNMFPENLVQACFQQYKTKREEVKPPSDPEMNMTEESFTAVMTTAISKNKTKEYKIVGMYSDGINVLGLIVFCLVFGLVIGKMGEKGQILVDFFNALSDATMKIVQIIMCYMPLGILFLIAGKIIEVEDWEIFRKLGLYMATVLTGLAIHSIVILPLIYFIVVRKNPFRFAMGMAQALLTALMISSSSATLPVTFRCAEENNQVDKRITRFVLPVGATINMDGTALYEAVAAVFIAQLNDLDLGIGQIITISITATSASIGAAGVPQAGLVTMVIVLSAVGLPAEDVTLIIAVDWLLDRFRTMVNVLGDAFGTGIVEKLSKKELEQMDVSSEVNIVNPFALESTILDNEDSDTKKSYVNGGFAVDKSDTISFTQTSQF

Glutamate NMDA receptor = assay: Displacement of [3H]CGP from rat synaptosome NMDA receptor after 60 mins by microplate scintillation counter analysis; format: protein-complex assay

T5 sequence (P31422 whole entry): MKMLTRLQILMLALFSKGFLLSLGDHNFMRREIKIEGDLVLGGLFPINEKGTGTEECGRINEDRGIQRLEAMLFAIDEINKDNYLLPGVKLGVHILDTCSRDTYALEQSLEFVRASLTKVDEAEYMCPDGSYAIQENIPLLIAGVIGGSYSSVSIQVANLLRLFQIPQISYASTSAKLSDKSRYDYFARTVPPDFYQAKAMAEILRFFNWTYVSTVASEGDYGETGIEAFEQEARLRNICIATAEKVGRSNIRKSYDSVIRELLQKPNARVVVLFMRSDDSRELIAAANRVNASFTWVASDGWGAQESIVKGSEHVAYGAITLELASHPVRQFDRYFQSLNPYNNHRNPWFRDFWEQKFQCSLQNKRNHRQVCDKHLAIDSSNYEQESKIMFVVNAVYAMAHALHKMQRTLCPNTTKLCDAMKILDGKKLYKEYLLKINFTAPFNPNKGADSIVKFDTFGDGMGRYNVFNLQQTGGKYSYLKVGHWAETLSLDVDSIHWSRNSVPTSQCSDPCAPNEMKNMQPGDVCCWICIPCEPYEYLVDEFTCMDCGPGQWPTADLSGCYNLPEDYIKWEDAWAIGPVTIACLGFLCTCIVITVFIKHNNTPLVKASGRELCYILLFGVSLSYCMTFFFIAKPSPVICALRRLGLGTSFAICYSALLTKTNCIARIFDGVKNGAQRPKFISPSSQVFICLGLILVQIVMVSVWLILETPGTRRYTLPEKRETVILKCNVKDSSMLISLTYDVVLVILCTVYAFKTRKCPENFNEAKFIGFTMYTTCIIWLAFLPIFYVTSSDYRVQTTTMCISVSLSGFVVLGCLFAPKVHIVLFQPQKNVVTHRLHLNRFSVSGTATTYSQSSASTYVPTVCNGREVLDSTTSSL
T6 sequence (P43003 whole entry): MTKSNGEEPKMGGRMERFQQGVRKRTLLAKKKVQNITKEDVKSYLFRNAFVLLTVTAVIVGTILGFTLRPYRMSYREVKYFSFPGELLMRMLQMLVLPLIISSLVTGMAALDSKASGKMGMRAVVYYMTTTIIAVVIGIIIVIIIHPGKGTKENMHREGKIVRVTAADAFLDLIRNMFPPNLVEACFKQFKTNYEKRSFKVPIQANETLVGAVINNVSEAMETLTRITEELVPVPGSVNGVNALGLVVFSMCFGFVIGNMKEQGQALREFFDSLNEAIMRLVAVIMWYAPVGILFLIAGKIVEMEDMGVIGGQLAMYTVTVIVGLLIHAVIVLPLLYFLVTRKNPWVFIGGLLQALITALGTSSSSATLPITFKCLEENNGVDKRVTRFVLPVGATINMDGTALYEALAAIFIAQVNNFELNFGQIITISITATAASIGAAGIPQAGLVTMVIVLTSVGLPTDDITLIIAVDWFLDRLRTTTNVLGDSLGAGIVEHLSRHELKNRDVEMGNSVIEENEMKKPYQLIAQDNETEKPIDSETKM
T2 sequence (P31421 whole entry): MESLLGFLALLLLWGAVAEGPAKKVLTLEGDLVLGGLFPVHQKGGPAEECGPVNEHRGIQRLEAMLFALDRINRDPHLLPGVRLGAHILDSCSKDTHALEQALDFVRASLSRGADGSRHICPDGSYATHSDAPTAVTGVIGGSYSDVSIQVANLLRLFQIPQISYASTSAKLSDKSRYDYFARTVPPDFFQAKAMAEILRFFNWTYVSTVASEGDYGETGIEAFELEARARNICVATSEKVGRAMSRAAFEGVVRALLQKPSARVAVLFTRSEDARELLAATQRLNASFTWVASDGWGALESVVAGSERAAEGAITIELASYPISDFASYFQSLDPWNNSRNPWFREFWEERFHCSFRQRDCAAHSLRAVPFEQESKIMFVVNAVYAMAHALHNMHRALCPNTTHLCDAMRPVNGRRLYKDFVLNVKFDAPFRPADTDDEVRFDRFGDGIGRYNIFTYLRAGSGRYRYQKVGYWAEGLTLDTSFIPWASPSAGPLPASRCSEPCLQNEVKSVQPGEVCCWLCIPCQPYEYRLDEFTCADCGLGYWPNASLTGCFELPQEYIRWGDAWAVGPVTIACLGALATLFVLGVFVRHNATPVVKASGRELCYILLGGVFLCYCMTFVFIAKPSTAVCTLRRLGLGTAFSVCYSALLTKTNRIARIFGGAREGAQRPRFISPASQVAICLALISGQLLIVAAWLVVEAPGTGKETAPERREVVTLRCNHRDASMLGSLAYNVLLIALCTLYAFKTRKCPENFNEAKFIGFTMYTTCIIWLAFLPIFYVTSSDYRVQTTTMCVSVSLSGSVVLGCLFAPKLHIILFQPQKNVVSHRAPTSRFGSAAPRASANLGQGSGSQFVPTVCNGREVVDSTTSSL
T4 sequence (P31423 whole entry): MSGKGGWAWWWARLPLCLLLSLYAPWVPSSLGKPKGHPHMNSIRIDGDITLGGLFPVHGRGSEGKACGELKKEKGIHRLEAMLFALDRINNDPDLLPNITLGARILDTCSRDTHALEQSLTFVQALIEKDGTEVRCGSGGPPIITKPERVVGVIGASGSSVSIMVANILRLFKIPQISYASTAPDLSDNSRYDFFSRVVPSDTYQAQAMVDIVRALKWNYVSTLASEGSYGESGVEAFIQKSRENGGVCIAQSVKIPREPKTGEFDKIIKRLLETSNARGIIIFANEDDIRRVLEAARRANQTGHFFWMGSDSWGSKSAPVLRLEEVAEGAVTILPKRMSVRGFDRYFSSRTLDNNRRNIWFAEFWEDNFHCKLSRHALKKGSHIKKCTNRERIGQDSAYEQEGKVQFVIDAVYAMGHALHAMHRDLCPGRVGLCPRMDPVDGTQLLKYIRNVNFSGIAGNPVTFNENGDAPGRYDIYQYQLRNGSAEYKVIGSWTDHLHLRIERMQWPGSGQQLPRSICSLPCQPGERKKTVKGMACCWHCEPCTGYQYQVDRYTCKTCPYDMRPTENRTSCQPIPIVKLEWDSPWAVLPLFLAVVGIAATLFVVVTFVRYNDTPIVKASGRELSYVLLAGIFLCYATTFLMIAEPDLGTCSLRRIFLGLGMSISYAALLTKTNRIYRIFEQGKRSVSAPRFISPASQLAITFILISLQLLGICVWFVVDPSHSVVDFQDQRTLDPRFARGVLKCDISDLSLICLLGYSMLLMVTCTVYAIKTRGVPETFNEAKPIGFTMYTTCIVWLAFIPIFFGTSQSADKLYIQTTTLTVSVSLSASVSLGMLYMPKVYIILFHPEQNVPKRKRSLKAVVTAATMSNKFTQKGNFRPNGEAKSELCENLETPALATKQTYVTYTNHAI
Sequence of Metabotropic glutamate receptor 6 (P35349 whole entry): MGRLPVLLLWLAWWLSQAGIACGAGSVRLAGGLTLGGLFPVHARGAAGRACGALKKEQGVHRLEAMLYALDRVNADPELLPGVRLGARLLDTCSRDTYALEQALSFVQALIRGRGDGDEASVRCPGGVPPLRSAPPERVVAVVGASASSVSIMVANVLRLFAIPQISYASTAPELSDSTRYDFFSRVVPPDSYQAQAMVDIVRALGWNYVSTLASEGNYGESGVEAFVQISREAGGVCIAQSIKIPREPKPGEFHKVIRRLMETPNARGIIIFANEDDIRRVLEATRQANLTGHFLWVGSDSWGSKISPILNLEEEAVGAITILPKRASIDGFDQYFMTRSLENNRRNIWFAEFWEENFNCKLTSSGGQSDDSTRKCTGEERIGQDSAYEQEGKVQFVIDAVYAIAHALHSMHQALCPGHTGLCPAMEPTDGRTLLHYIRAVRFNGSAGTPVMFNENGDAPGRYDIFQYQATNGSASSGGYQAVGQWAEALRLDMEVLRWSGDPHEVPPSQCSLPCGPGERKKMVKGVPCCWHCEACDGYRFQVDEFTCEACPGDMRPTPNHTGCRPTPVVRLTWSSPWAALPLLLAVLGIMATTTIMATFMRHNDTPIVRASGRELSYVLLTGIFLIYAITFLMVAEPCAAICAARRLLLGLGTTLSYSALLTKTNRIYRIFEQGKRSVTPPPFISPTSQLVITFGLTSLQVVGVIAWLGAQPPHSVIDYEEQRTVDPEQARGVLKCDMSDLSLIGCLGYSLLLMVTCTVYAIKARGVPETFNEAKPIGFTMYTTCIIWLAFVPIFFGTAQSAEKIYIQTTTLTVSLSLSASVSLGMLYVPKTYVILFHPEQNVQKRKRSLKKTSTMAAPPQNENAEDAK
Sequence of Metabotropic glutamate receptor 7 (Homo sapiens, UniProt Q14831) (Q14831 whole entry): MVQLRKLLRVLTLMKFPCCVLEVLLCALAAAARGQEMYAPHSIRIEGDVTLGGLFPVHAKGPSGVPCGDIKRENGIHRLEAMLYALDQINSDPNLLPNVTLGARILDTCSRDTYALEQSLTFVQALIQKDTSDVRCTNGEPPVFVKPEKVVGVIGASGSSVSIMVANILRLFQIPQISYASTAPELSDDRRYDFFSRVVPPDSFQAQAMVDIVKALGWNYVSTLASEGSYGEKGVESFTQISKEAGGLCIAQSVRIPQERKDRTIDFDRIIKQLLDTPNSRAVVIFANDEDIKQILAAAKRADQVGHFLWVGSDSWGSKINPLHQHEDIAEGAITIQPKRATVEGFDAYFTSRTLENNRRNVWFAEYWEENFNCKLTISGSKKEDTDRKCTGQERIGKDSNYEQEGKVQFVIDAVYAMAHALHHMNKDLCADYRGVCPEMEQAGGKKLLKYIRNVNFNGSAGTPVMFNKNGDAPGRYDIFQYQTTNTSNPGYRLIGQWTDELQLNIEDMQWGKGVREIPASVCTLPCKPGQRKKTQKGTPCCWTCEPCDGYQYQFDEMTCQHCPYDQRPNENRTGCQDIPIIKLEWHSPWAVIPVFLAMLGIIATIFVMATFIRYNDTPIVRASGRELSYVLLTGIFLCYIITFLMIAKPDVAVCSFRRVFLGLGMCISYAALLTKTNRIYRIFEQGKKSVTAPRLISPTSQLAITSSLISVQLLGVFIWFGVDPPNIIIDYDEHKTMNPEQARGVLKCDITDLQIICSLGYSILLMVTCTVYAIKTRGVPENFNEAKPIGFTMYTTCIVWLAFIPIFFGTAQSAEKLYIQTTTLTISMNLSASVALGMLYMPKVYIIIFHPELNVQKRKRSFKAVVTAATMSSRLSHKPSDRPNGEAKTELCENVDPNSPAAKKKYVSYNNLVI
Sequence of Metabotropic glutamate receptor 3 (Rattus norvegicus) (P31422 whole entry, looked up): as the sequence (P31422 whole entry) above
Sequence of Metabotropic glutamate receptor 7 (Rattus norvegicus, UniProt P35400) (P35400 whole entry): as the sequence (Q14831 whole entry) above, with R5G, A27V, N454H, S488T, A520S, D578N counted along it

| Structure (SMILES) | EC50 [1] | EC50 ([2]; read-out: EC50) | EC50 [3] | EC50 [4] | EC50 [5] | EC50 [6] | EC50 [7] | EC50 [11] | EC50 [14] | EC50 [18] | further results |
| --- | --- | --- | --- | --- | --- | --- | --- | --- | --- | --- | --- |
| NCCC[C@H](C[C@H](N)C(=O)O)C(=O)O | > 1000 µM | 49 µM | > 1000 µM | > 1000 µM | > 1000 µM | > 1000 µM |  |  |  |  | EC50 ([2]; read-out: pEC50 (converted)): 4.9 µM |
| CNC(=O)CC[C@H](C[C@H](N)C(=O)O)C(=O)O | > 1000 µM | > 1000 µM | > 1000 µM | > 1000 µM |  |  |  |  |  |  |  |
| CC[C@H](C[C@H](N)C(=O)O)C(=O)O | > 1000 µM | > 1000 µM |  | > 1000 µM |  |  |  |  |  |  |  |
| N[C@@H](C[C@@H](CCC(=O)O)C(=O)O)C(=O)O | > 1000 µM | 1.63 µM | > 1000 µM | > 1000 µM | 348 µM | > 1000 µM | > 1000 µM | > 1000 µM | ≥ 100 µM | > 1000 µM | EC50 [8]: 120 µM; Activity [9]: inactive; IC50 [10]: > 100 µM; Activity [12]: inactive; EC50 ([2]; read-out: pEC50 (converted)): 1.66 µM; IC50 [13]: > 100 µM; EC50 [15]: > 1000 µM; EC50 [16]: 34.2 µM; IC50 [17]: > 300 µM; Activity [19]: Active; Activity [20]: inactive; IC50 [21]: > 300 µM; EC50 [22]: > 1000 µM; EC50 [23]: > 1000 µM; IC50 [24]: > 300 µM |
| N#CCC[C@H](C[C@H](N)C(=O)O)C(=O)O | > 1000 µM | > 1000 µM | > 1000 µM | > 1000 µM | > 1000 µM | > 1000 µM |  |  |  |  |  |
| N[C@@H](C[C@@H](CC(=O)O)C(=O)O)C(=O)O | > 1000 µM | > 1000 µM | > 1000 µM | > 1000 µM | > 1000 µM | > 1000 µM |  |  |  |  |  |
| N[C@@H](CCC(=O)O)C(=O)O [GLUTAMIC ACID] |  |  |  |  | 0.06 µM | 1.18 µM | 3.4 µM | 14 µM | 9.49 µM | 65.1 µM |  |
| N[C@@H](C[C@]1(C(=O)O)C[C@@H]1C(=O)O)C(=O)O |  |  |  |  |  |  | > 1000 µM | > 1000 µM | > 1000 µM | > 1000 µM | EC50 [8]: 119 µM; Activity [9]: inactive; IC50 [10]: > 100 µM; Activity [12]: inactive; IC50 [13]: > 100 µM; EC50 [15]: > 1000 µM; EC50 [16]: 33.7 µM; IC50 [17]: > 300 µM; Activity [19]: Active; Activity [20]: inactive; IC50 [21]: > 300 µM; EC50 [22]: > 1000 µM; EC50 [23]: > 1000 µM; Ki (Glutamate NMDA receptor): > 100 µM; IC50 [24]: > 300 µM |
| NCC[C@H](C[C@H](N)C(=O)O)C(=O)O | > 1000 µM | > 1000 µM | > 1000 µM | > 1000 µM | > 1000 µM | > 1000 µM |  |  |  |  |  |
